Assay results collected from several papers.
Protocols differ between the studies behind these lines.
CYP3A4: Cytochrome P450 3A4 (CYP3A4, Homo sapiens, UniProt P08684)
CYP1A2: Cytochrome P450 1A2 (CYP1A2, Homo sapiens, UniProt P05177)

Compound	target or system	assay	system	setting	measurement	value
Cc1cccc(F)c1N1CCC(N2Cc3cn(CC(C)(F)F)nc3N(Cc3ccccc3C(F)(F)F)C2=O)CC1	CYP3A4	enzyme activity, inhibitor	human, liver microsomes	midazolam probe	IC50	> 10 µM
O=C(Nc1ncc([N+](=O)[O-])s1)c1ccccc1O	BHK-21	cell growth or viability, MTT			CC50	> 1000 µM
CCC[C@@](N)(CO)CCc1ccc(OCCCCCC(C)C)cc1			mouse, plasma	oral, 10 mg/kg	Cmax	161 nM
O=c1[nH]cnc2c1nnn2-c1cccc(Cl)c1	BHK-21	cell growth or viability, MTT			CC50	> 1000 µM
S=C(Nc1ccc2c(c1)Cc1ccccc1-2)Nc1ccc2c(c1)Cc1ccccc1-2	BHK-21	cell growth or viability, MTT		42 h	CC50	236 µM
Cc1nc2c([nH]1)c(=O)n(C)c(=O)n2Cc1ccco1	CYP1A2	enzyme activity, inhibitor	human, liver microsomes	40 µM	inhibition	71%
CCCCCCCC(=O)N[C@@H](CCCCN)C(=O)N[C@@H](CCCCN)C(=O)N[C@@H](C)C(=O)N[C@@H](CC(C)C)C(=O)N[C@@H](CCCCN)C(=O)N[C@@H](CC(C)C)C(=O)N[C@@H](C)C(=O)N[C@@H](CCCCN)C(=O)N[C@@H](CCCCN)C(=O)N1CCC[C@H]1C(=O)N[C@@H](CC(C)C)C(=O)N[C@@H](CCCCN)C(=O)N[C@@H](CC(C)C)C(=O)N[C@@H](CC(C)C)C(=O)N[C@@H](CCCCN)C(N)=O			female CD-1 mouse, blood	intravenous, 10 mg/kg, single dose	Cmax	6950 ng/mL
O=C1NC(=O)/C(=C\c2ccc3ccccc3c2)S1	BHK-21	cell growth or viability, MTT			CC50	> 100 µM
C[C@]12CC[C@H](n3ccnc3)CC1=CC[C@@H]1[C@@H]2CC[C@]2(C)C(n3cnc4ccccc43)=CC[C@@H]12.Cl.Cl			male CD-1 mouse, plasma	oral, 10 mg/kg	Cmax	1510 ng/mL
Cc1cc(C)nc(Nc2ncc(C(=O)NCCc3c(C)[nH]c4ccccc34)cn2)c1			C57BL/6 mouse, plasma	intraperitoneal, 22 mg/kg	Cmax	1150 ng/mL
O=C(Nc1ccc(O)cc1)c1ccccc1O	BHK-21	cell growth or viability, MTT			CC50	> 1000 µM
COC(=O)C1CCN(C(=O)c2ccc(NCc3cnc4nc(N)nc(N)c4n3)cc2)CC1	CYP1A2	enzyme activity, inhibitor, luciferase		10 µM	inhibition	-8.49%
NCCc1ccccn1	CYP3A4	thermal stability			ΔTm	-0.1 °C
